# Compound activity (PubChem BioAssay)
# CCR6 antag = antagonists of human CCR6 receptor. P51684. CHO-K1 CCR6 PathHunter beta-arrestin, luminescence, CCL20-stimulated. inhibition, % at 20 µM. 340,000 compounds, 0.49% hits. AID 493098;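 active = compounds whose inhibition of the agonist-driven luminescence signal at 20 µM reaches about 50%, limit read from the data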;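 note: cells stimulated with CCL20 at 14 nM final; plate controls were DMSO with CCL20 for no effect and DMSO without agonist for full effect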
# APJ antag = APJ receptor antagonism | P35414 | CHO-K1 APJ beta-arrestin complementation, luminescence | inhibition, % at 20 µM | 330,000 compounds, 0.32% hits | AID 2521;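 active = inhibition above about 40% at 20 µM, limit read from the data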;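 note: cells challenged with 10 nM apelin-13 agonist together with compound; plate controls were apelin-13 plus DMSO wells for no effect and DMSO wells lacking apelin-13 for full effect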
# Target sequence (P35414 whole entry, looked up): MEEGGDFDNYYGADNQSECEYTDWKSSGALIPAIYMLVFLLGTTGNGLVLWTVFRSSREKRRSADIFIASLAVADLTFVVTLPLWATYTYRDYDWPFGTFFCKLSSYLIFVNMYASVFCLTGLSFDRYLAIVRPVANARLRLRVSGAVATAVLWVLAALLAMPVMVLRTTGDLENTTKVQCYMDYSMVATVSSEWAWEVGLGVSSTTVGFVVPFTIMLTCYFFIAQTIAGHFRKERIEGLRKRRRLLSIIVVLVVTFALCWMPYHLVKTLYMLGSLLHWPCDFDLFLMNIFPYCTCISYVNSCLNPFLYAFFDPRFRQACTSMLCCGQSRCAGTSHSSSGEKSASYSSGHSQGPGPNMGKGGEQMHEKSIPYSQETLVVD
# APJ ag = APJ receptor agonism. P35414. CHO-K1 APJ PathHunter beta-arrestin, luminescence; 0% DMSO wells, 100% apelin. activation, % at 20 µM. 330,000 compounds, 0.11% hits;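 active = activation more than six SD over the plate average, tested at 20 µM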;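 note: 0% = DMSO alone and 100% = apelin-13 at 10 nM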
#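 Assay system: CHO-K1 cells stably expressing ProLink-tagged human APJ and arrestin–beta-gal acceptor. Compound dosing: 20 µM single point, 1% DMSO. Times: 16-18 h seeding, 90 min dark compound exposure, 60 min detection. Detection: beta-gal luminescence. Evaluation: APJ–arrestin association signal. Controls: negative DMSO alone, positive Apelin-13 at 10 nM.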
# EBI2 block = blocks human EBI2 receptor beta-arrestin signaling | P32249 | 360,000 compounds, 0.81% hits | inhibition, % at 5 µM | EBI2 beta-arrestin recruitment, luminescence, 7a,25-OHC stimulated; in the data active = inhibition above about 38%;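 note: enzyme fragment complementation signal reports receptor beta-arrestin coupling in cells; 0% = agonist plus DMSO wells and 100% = wells without agonist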
# CXCR6 inh = blocks human CXCR6 beta-arrestin recruitment | 360,000 compounds, 0.36% hits | CHO-K1 PathHunter CXCR6 beta-arrestin, luminescence | inhibition, % at 20 µM; in the data active = inhibition above about 34%, passing the limit was not always enough;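 note: antagonist mode with CXCL16 agonist at 10 nM final; 0% = 10 nM CXCL16 with DMSO and 100% = unstimulated wells without agonist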
# APJ antag conf = confirmation of human APJ apelin receptor antagonists. shares compounds with APJ antag. APJ beta-arrestin recruitment, luminescence, antagonist mode. inhibition, % at 20 µM. 950 compounds, 66% hits. AID 2766; in the data active = inhibition above about 50%
# CXCR6 antag conf = CXCR6 antagonism confirmation, single concentration. CHO-K1 CXCR6 PathHunter beta-arrestin, luminescence. inhibition, % at 20 µM. shares compounds with CXCR6 inh. AID 602409. 700 compounds, 65% hits;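 active = mean inhibition over four retests above 40%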;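 note: receptor stimulated with 10 nM CXCL16 agonist; beta-galactosidase fragment complementation upon beta-arrestin recruitment to receptor; plate controls were CXCL16 plus DMSO for no effect and DMSO without CXCL16 for full effect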
# * marks the source's active call; other numbers are inactive results; . = not tested or not shown. Hits are enriched below; roughly 1.5% of the tested compounds scored in any of these assays.
SMILES,CCR6 antag,APJ antag,APJ ag,EBI2 block,CXCR6 inh,APJ antag conf,CXCR6 antag conf
CC(C)[C@H](NC(=O)c1ccccc1)C(=O)OCC(=O)c1ccc(S(=O)(=O)N2CCCCC2)cc1,54*,47*,-25,19,44*,21,32
CC(C)NC(=S)N/N=C1\CCCCc2ccccc21,30,8,-3,-10,19,.,.
Cc1ccc(NC(=S)NNc2ccc(C(=O)O)cc2[N+](=O)[O-])cc1C,36,42*,-6,8,41*,50,42*
CCC(=NCCc1c(C)[nH]c2ccc(OC(F)(F)F)cc12)C1=C(O)CC(c2ccccc2)CC1=O (stereo not given),14,-29,-1,39,16,.,.
O=C(Nc1ccc(F)cc1)c1nc(S(=O)(=O)Cc2ccccc2)ncc1Cl,78*,40*,-6,42,62*,84*,67*
COc1ccc(CC(=O)OCC(=O)c2ccc(S(=O)(=O)N3CCCCC3)cc2)cc1,65*,71*,-11,7,48*,70*,24
C/C(=N\NC(=O)C(C)Oc1ccc([N+](=O)[O-])cc1)c1ccccn1 (stereo not given),77*,56*,-12,15,74*,73*,90*
COc1ccc(N2CCN(C(=O)c3oc4ccccc4c3C)CC2)cc1,1,2,-1,21,0,.,.
Nc1ccccc1C(=O)NCC1(c2ccccc2)CCCC1,6,12,-2,-13,2,.,.
COc1ccc([C@@H]2Sc3ccccc3NC(=O)[C@@H]2O)cc1,-2,0,-5,-6,6,.,.
CC(C)c1ccc(NC(=O)C2Cc3c(-c4ccccc4Oc4ccccc4)ccnc3O2)cc1 (stereo not given),.,.,.,5,9,.,.
O=[N+]([O-])c1ccc(Nc2cccc3c2[nH]c2c(-c4ccccc4)nccc23)c([N+](=O)[O-])c1,3,.,.,-9,-5,.,.
CC1(C(=O)Nc2ccc3c(c2)OCCO3)CCN1C(=O)C1(c2ccc(Cl)cc2)CCC1 (stereo not given),.,.,.,4,7,.,.
CCOc1ccc(Nc2ccc([N+](=O)[O-])c3nonc23)cc1,56*,52*,-10,15,59*,89*,43*
O=C(c1ccc(F)cc1)N1CCN(Cc2ccccc2)CC1,-1,-1,-1,9,-4,.,.
O=c1[nH][nH]c2c1[C@H](c1ccc(Cl)cc1)O[C@H](C1CC1)C2,.,.,.,-3,-8,.,.
CS(=O)(=O)c1ccc(Cl)c(NC(=O)CNC(=O)c2ccc3c(c2)OCO3)c1,3,3,-2,-1,4,.,.
CCC(=O)OCCNc1cc(Sc2nc3ccccc3s2)c2nonc2c1[N+](=O)[O-],109*,68*,-5,27,89*,86*,101*
CC(C)(C)C(=O)NC(=S)NNC(=O)c1ccc(-c2ccccc2)cc1,102*,66*,-9,18,84*,112*,.
O=C(CSC1=Nc2ccccc2C2=NC(c3ccccc3)C(=O)N12)NC1CCCCC1 (stereo not given),43,14,-11,9,30,.,.
CCN(CC(=O)NC1CCS(=O)(=O)C1)S(=O)(=O)c1ccc(Cl)cc1C(F)(F)F (stereo not given),10,27,-1,-7,7,.,.
CCC(C)c1ccc(O)c(NC(=S)NC(=O)c2cccnc2)c1 (stereo not given),87*,67*,-12,19,74*,131*,70*
COc1cc(/C=C/[N+](=O)[O-])ccc1OC(=O)c1cc2ccccc2oc1=O,29,46*,-2,-8,76*,91*,69*
O=C1CN(C(=O)c2ccc(Cl)c([N+](=O)[O-])c2)c2ccccc2N1,4,41*,-1,-16,3,-8,.
N=C1S/C(=C\c2ccco2)C(=O)N1c1nccs1,83*,44*,-8,-3,66*,66*,77*
SMILES,CCR6 antag,APJ antag,APJ ag,EBI2 block,CXCR6 inh,APJ antag conf,CXCR6 antag conf
O=C(C#Cc1ccccc1)c1ccco1,70*,58*,-4,21,69*,74*,83*
CCn1c(Cl)c(C=O)s/c1=N\S(=O)(=O)c1ccccc1,105*,96*,0,32,89*,105*,105*
CC1(C)C2CC=C(/C=N/NC(=S)Nc3cccnc3)C1C2 (stereo not given),14,28,-4,-8,-1,.,.
Cc1cc(O)c(C)c(O)c1/C=N/NC(=O)c1cccnc1,8,7,-2,0,3,.,.
COc1ccccc1NC(=O)CCNC(=O)C1CCN(S(=O)(=O)c2ccccc2)CC1,.,.,.,-7,-8,.,.
CCOc1ccc(Oc2ccc(NS(=O)(=O)c3ccc(CCC(=O)O)cc3)cc2)cc1,.,.,.,-16,-5,.,.
COc1ccc(OC)c(NC(=O)c2nc(S(=O)(=O)Cc3ccccc3)ncc2Cl)c1,84*,63*,-9,85*,59*,96*,69*
Cc1[nH]n(-c2ccccc2)c(=O)c1N=Nc1ccc(C(=O)O)cc1,31,33,-6,6,9,.,.
Cc1occc1C(=O)NNC(=S)Nc1cccc([N+](=O)[O-])c1,32,45*,-5,-4,4,47,.
O=C(NNC(=O)C12CC3CC(CC(C3)C1)C2)c1ccccn1,92*,49*,-8,-2,71*,69*,79*
COc1cc(/C=C(\C#N)c2nc(-c3cc4ccccc4oc3=O)cs2)ccc1O,60*,53*,-9,22,49*,76*,49*
COc1ccccc1CNC(=O)c1nn(C)c2c1CS(=O)(=O)c1ccccc1-2,-6,10,-4,1,2,.,.
O=C(NC(=S)Nc1ccccc1O)c1cccnc1,59*,47*,-8,6,42*,48,43*
CCOc1ccc(C(O)(c2ccccc2)C(CN2CCCC2)c2ccccc2)cc1 (stereo not given),11,6,-5,7,6,.,.
CS(=O)(=O)c1ncc(Cl)c(C(=O)Nc2ccc(OC(F)F)cc2)n1,57*,44*,-4,-3,47*,72*,60*
O=S(=O)(c1ccc(Br)cc1Cl)N1CCN(CCO)CC1,10,-7,-1,-15,3,.,.
COc1cc(/C=C/c2ccc3cccc(O)c3n2)cc(OC)c1OC,77*,49*,-11,62*,72*,58*,85*
O=C(Nc1nc(-c2ccccn2)cs1)Nc1ccc(F)cc1F,67*,41*,-8,36,65*,65*,79*
CCn1c2ccccc2c2nnc(SCc3ccccc3)nc21,22,3,-4,8,8,.,.
